The target of the assay is Potassium voltage-gated channel subfamily KQT member 1 (Homo sapiens) (UniProt P51787). The assay can be described thus: KCNQ1 thallium flux concentration-response – KCNQ1-expressing cells, selectivity assay for KCNQ2 activator project, dose response (AID 504417). In outline: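 Controls – stimulated vehicle wells and unstimulated blank wells · Assay system – CHO cells expressing the KCNQ1 potassium channel · Measured by – kinetic FluxOR Tl+ flux fluorescence · Schedule – dye load 90 min, compound 20 min, room temperature · Measure – fluorescence change (max minus min) over baseline, normalized to vehicle and blank controls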

Our source for the outcome values is PubChem BioAssay AID504417 (Johns Hopkins Ion Channel Center, 2011).

Activity calls are given as the source filed them.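 The calls were made as follows: active = potentiation or inhibition of the KCNQ1 potassium channel at any tested concentration, with a dose response curve obtained; inactive = no effect at any concentration, or no dose response.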

Chain of Potassium voltage-gated channel subfamily KQT member 1 (Homo sapiens) (P51787 whole entry, looked up): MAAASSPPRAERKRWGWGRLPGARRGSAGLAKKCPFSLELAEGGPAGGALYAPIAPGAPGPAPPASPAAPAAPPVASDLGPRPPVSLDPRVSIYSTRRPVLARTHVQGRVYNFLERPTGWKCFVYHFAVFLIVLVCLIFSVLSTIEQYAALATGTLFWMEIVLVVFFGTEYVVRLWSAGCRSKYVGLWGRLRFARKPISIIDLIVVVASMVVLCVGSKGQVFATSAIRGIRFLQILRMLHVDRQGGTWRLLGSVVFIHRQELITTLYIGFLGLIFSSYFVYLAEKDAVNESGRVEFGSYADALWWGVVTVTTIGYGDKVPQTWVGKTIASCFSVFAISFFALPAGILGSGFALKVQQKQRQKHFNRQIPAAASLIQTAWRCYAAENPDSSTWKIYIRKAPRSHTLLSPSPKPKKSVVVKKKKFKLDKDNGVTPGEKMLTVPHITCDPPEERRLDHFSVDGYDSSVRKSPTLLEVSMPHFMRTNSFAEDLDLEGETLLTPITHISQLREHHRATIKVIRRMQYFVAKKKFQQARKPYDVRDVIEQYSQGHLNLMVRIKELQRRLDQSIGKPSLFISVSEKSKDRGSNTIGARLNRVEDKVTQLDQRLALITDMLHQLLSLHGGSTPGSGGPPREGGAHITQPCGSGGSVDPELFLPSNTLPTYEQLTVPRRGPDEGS

For the compound `CCCCC(=O)Nc1c(C)cc(C)cc1Cl`, the call was inactive. Take `Cc1ccc(C)c(NC(=O)C2CC3CCC2C3)c1` (stereo not given): the call was inactive. The result for `Cc1cc(C)c(NC(=O)CC(C)(C)C)c(Cl)c1` reads “inactive”; that for `Cc1cc(C)c(NC(=O)C2CC3CCC2C3)c(C)c1` (stereo not given), “inactive”. The result for `Cc1cccc(C)c1NC(=O)C1CC2CCC1C2` (stereo not given) reads “inactive”.
